Source: ChEMBL document CHEMBL4732106, “Paracetamol analogues conjugated by FAAH induce TRPV1-mediated antinociception without causing acute liver toxicity” (Eur J Med Chem, 2021)
Activity calls are given as the source filed them. The rule behind the calls is not given here.

How the values were obtained:
Mus musculus [1] = test: Antipyretic activity against LPS-induced C57BL/6 mouse model of hyperthermia assessed as TXB2 level in diencephalon at 100 mg/kg, ip measured after 40 mins by LC-MS/MS analysis relative to control; format: functional
Summary of the method: (§1)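 Male C57BL/6 mice got LPS (E. coli O111:B4, 100 μg kg⁻¹ i.p.) or saline, then 3 h later the drug i.p. in Ringer's acetate vehicle. Diencephalon was taken 40 min later and homogenized in Tris/EDTA/ascorbate with 10 μM MAFP and 100 μM ibuprofen. Prostanoids were quantified by negative-ion LC-MS/MS and expressed as % of LPS + vehicle. n = 6.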

[2] = Inhibition of prostanoid synthesis in FAAH+/+ mouse assessed as TXB2 level in diencephalon at 150 mg/kg, ip measured after 40 mins by LC-MS/MS analysis relative to control; format: functional; parameters: scale not given: the % may be the effect or the level left
Summary of the method: (§2)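 In a separate set, FAAH+/+ (n = 10–11) and FAAH-/- (n = 5) mice received LPS 100 μg kg⁻¹ i.p., then paracetamol 150 mg kg⁻¹ i.p. 3 h later. Diencephalic PGE2, PGF2α, 6-keto-PGF1α and TXB2 were measured by negative-ion LC-MS/MS and expressed as % of febrile vehicle-treated animals. Values below the detection limit were set to 1/4 of that limit.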

[3] = Inhibition of prostanoid synthesis in FAAH+/+ mouse assessed as PGE2 level in diencephalon at 150 mg/kg, ip measured after 40 mins by LC-MS/MS analysis relative to control; format: functional; parameters: scale not given: the % may be the effect or the level left; summary of the method: as §2
[4] = Hepatotoxicity in C57BL/6 mouse assessed as centrilobular necrosis at 300 mg/kg, ip measured after 12 hrs by H and E staining based microscopic analysis; format: toxicity, organism-based; details: in vivo
Summary of the method: (§3)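 Male C57BL/6 mice (8 weeks) were fasted 12–16 h, then given 300 mg kg⁻¹ i.p. in saline. At 12 h, blood was taken for serum ALT/AST (automated analyser). The left medial liver lobe was fixed in 4% formaldehyde, cryosectioned at 10 μm and stained with H&E. The ALT/AST ratio was tested against 1. Mean ± SEM, n = 6–7.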

[5] = Hepatotoxicity in C57BL/6 mouse assessed as change in ALT level at 300 mg/kg, ip measured after 12 hrs; format: toxicity, organism-based; details: in vivo; summary of the method: as §3
[6] = Inhibition of prostanoid synthesis in FAAH-/- mouse assessed as TXB2 level in diencephalon at 150 mg/kg, ip measured after 40 mins by LC-MS/MS analysis relative to control; format: functional; parameters: scale not given: the % may be the effect or the level left; summary of the method: as §2
Mus musculus [7] = test: Antipyretic activity against LPS-induced C57BL/6 mouse model of hyperthermia assessed as PGE2 level in diencephalon at 100 mg/kg, ip measured after 40 mins by LC-MS/MS analysis relative to control; format: functional; summary of the method: as §1
[8] = Inhibition of prostanoid synthesis in FAAH-/- mouse assessed as 6-keto-PGF1alpha level in diencephalon at 150 mg/kg, ip measured after 40 mins by LC-MS/MS analysis relative to control; format: functional; parameters: scale not given: the % may be the effect or the level left; summary of the method: as §2
[9] = Inhibition of prostanoid synthesis in FAAH-/- mouse assessed as PGF2alpha level in diencephalon at 150 mg/kg, ip measured after 40 mins by LC-MS/MS analysis relative to control; format: functional; parameters: scale not given: the % may be the effect or the level left; summary of the method: as §2
[10] = Inhibition of prostanoid synthesis in FAAH-/- mouse assessed as PGE2 level in diencephalon at 150 mg/kg, ip measured after 40 mins by LC-MS/MS analysis relative to control; format: functional; parameters: scale not given: the % may be the effect or the level left; summary of the method: as §2
Mus musculus [11] = test: Antipyretic activity against LPS-induced C57BL/6 mouse model of hyperthermia assessed as reduction in body temperature at 100 mg/kg, ip measured after 75 mins; format: functional, organism-based
Summary of the method: (§4)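 Male C57BL/6 mice carried telemetry and recovered ≥1 week before use, housed at 29 °C ambient (near-thermoneutral). LPS 100 μg kg⁻¹ i.p. or saline was given, then drug or Ringer's acetate vehicle i.p. 3 h later. Core temperature was recorded continuously and analysed at the nadir time point. n = 4–9 per group.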

Mus musculus [12] = test: Antipyretic activity against LPS-induced C57BL/6 mouse model of hyperthermia assessed as PGF2alpha level in diencephalon at 100 mg/kg, ip measured after 40 mins by LC-MS/MS analysis relative to control; format: functional; summary of the method: as §1
[13] = Inhibition of prostanoid synthesis in FAAH+/+ mouse assessed as 6-keto-PGF1alpha level in diencephalon at 150 mg/kg, ip measured after 40 mins by LC-MS/MS analysis relative to control; format: functional; parameters: scale not given: the % may be the effect or the level left; summary of the method: as §2
[14] = Inhibition of prostanoid synthesis in FAAH+/+ mouse assessed as PGF2alpha level in diencephalon at 150 mg/kg, ip measured after 40 mins by LC-MS/MS analysis relative to control; format: functional; parameters: scale not given: the % may be the effect or the level left; summary of the method: as §2
Mus musculus [15] = test: Antipyretic activity against LPS-induced C57BL/6 mouse model of hyperthermia assessed as 6-keto-PGF1alpha level in diencephalon at 100 mg/kg, ip measured after 40 mins by LC-MS/MS analysis relative to control; format: functional; summary of the method: as §1
Mus musculus [16] = test: Antipyretic activity against LPS-induced C57BL/6 mouse model of hyperthermia assessed as TXB2 level in diencephalon at 30 mg/kg, ip measured after 40 mins by LC-MS/MS analysis relative to control; format: functional; summary of the method: as §1
Mus musculus [17] = test: Antipyretic activity against LPS-induced C57BL/6 mouse model of hyperthermia assessed as reduction in body temperature at 30 mg/kg, ip measured after 75 mins; format: functional, organism-based; summary of the method: as §4
Mus musculus [18] = test: Antipyretic activity against LPS-induced C57BL/6 mouse model of hyperthermia assessed as 6-keto-PGF1alpha level in diencephalon at 30 mg/kg, ip measured after 40 mins by LC-MS/MS analysis relative to control; format: functional; summary of the method: as §1
Mus musculus [19] = test: Antipyretic activity against LPS-induced C57BL/6 mouse model of hyperthermia assessed as PGF2alpha level in diencephalon at 30 mg/kg, ip measured after 40 mins by LC-MS/MS analysis relative to control; format: functional; summary of the method: as §1
[20] = molecular target: T1, Fatty-acid amide hydrolase 1 (Mus musculus, UniProt O08914); test: Substrate activity at FAAH in FAAH+/+ mouse brain assessed as N-arachidonoyl conjugate level per g protein at 0.1 mM measured after 20 mins by LC-MS/MS analysis; format: ADME, tissue-based; details: 100 µM
T1 sequence (O08914 whole entry): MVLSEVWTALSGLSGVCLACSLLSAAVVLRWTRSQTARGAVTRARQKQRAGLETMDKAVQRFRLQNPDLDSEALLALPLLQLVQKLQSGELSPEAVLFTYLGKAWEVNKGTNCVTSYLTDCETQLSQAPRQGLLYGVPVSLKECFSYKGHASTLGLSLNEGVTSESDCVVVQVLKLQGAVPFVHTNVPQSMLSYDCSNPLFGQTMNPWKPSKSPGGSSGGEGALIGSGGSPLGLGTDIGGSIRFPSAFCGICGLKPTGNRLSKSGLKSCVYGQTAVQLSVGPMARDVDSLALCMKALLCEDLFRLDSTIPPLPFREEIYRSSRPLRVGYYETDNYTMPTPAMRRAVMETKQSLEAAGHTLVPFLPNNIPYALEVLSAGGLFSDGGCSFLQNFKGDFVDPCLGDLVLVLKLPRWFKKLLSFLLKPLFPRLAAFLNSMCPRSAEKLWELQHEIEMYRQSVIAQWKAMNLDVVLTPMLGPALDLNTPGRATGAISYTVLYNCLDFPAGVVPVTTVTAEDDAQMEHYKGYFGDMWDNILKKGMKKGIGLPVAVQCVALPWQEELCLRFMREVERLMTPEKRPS
Summary of the method: (§5)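 Brains from FAAH+/+ or FAAH-/- mice were homogenized in ice-cold 10 mM Tris with 1 mM EDTA and 0.3 mM ascorbic acid. Aliquots were incubated with 0.1 mM primary amine for 20 min at 37 °C with stirring. Reactions were stopped with cold acetone containing AM404-d4 internal standard, and conjugates were measured by LC-MS/MS. n = 5–7.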

[21] = Prodrug conversion in FAAH-/- mouse brain assessed as N-arachidonoyl conjugate level per g protein at 100 mg/kg, ip measured after 20 mins by LC-MS/MS analysis; format: ADME, organism-based; parameters: unit: pmol/g protein; details: in vivo
Summary of the method: (§6)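 FAAH+/+ and FAAH-/- mice (both sexes) received the primary amine i.p. in saline (sometimes with 5% DMSO). Brains were collected 20 min later, frozen, and homogenized in Tris/EDTA/ascorbate with 10 μM MAFP. N-arachidonoyl conjugates were quantified by positive-ion LC-MS/MS and normalized to protein.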

[22] = Prodrug conversion in FAAH+/+ mouse brain assessed as N-arachidonoyl conjugate level per g protein at 100 mg/kg, ip measured after 20 mins by LC-MS/MS analysis; format: ADME, organism-based; parameters: unit: pmol/g protein; details: in vivo; summary of the method: as §6
Mus musculus [23] = test: Antipyretic activity against LPS-induced C57BL/6 mouse model of hyperthermia assessed as PGE2 level in diencephalon at 30 mg/kg, ip measured after 40 mins by LC-MS/MS analysis relative to control; format: functional; summary of the method: as §1
Mus musculus [24] = test: Hepatotoxicity in C57BL/6 mouse assessed as change in ALT/AST ratio at 300 mg/kg, ip measured after 12 hrs; format: functional; summary of the method: as §3
[25] = Prodrug conversion in FAAH-/- mouse brain assessed as N-arachidonoyl conjugate level per g protein at 0.1 mM measured after 20 mins by LC-MS/MS analysis; format: ADME, tissue-based; details: in vitro, 100 µM; summary of the method: as §5

CC(=O)Nc1ccc(O)cc1 [ACETAMINOPHEN]
Activity (Mus musculus [1]): 36% | Activity [2]: 25% | Activity [3]: 8% | Activity [4]: Toxic | Activity [5]: Toxic | Activity [6]: 18% | Activity (Mus musculus [7]): 13% | Activity [8]: 12% | Activity [9]: 10% | Activity [10]: 9% | Activity (Mus musculus [11]): Active | Activity (Mus musculus [12]): 18% | Activity [13]: 15% | Activity [14]: 19% | Activity (Mus musculus [15]): 17%

Nc1ccc(O)cc1 [4-AMINOPHENOL]
Activity [4]: Non-Toxic | Activity [5]: Non-Toxic | Activity (Mus musculus [16]): 60% | Activity (Mus musculus [17]): inactive | Activity (Mus musculus [18]): 60% | Activity (Mus musculus [19]): 81% | Drug metabolism [20]: 8.8 nmol/g | Drug metabolism [21]: 24 pmol | Drug metabolism [22]: 1002 pmol | Activity (Mus musculus [23]): 44% | Ratio (Mus musculus [24]): >1 | Drug metabolism [25]: 0.05 nmol/g
